Many of the other results were omitted from the sample, so hits are more common in it than they were.
Lmaj promast: inhibitors of Leishmania major promastigote growth. Leishmania major promastigotes, resazurin fluorescence viability. inhibition, % at 10 µM. 200,000 tested, 9% active;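 further: promastigotes grown with compound for 44 hours at 28 °C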
G6PDH CS: inhibits Leuconostoc G6PDH, flagging false hits in G6PDH-based assays; Purified L. mesenteroides G6PDH, diaphorase/resazurin coupled fluorescence, 45 min; 200,000 tested, 0.12% active; inhibition, % at 5 µM
PfGluPho inh: PfG6PD (Plasmodium falciparum) enzyme inhibition. PfGluPho enzyme, NADPH resazurin-diaphorase fluorescence. inhibition, % at 20 µM. 350,000 tested, 0.78% active;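 active means inhibition reaching at least a set limit at 20 µM in the primary screen, cut at about 59% in these data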;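 further: 0% = DMSO wells with substrate and 100% = DMSO wells lacking glucose-6-phosphate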
Diaphorase act: activates diaphorase or chemically reduces, flagging diaphorase assay artifacts. Diaphorase/resazurin coupled assay, resorufin fluorescence, 16 min; stronger effect = higher value; 1 = vehicle wells, 0 = NADH-free wells. 190,000 tested, 0.005% active. activation factor at 20 µM;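 active means diaphorase activity raised at least twofold by the compound at 20 µM; inactive means activation factor below 2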
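Material: purified diaphorase enzyme from Clostridium kluyveri / Medium: HEPES pH 7.4 buffer with MgCl2 and Tween 20 / Schedule: enzyme reaction of 16 min at room temperature / Measured by: resorufin fluorescence, excitation 544 nm, emission 590 nm / Evaluation: rise in resorufin formation, marking diaphorase activation or chemical reduction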
Diaphorase inh: inhibits diaphorase or chemically oxidizes, flagging diaphorase assay artifacts. diaphorase resazurin-to-resorufin fluorescence, NADH, 16 min; bacterial (C. kluyveri) enzyme, not human. inhibition, % at 20 µM. 190,000 tested, 0.69% active. AID 1217;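 active means primary screen inhibition at 20 µM above a set limit, cut at about 50% in these data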;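 further: plate controls were DMSO with full reaction for no effect and wells lacking NADH for full effect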
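Assay system: diaphorase enzyme from Clostridium kluyveri; Input: enzyme working solution with 0.14 U/mL diaphorase; Timing: 16 min at room temperature; Technique: resorufin fluorescence, excitation 544 nm, emission 590 nm; Benchmarks: positive control minus NADH, DMSO neutral control.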
Redox H2O2 prof: compounds producing H2O2 with reducing agent – biochemical, NIH compound library profiling, artefact control for MLSCN library redox annotation, primary screen | DTT-dependent redox cycling H2O2, phenol red/HRP absorbance; 100% = 100 µM peroxide control, 0% = buffer | activation, % at 10 µM | 200,000 tested, 0.03% active;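 active means activation of at least 50% relative to the plate's high and low controls in the primary single-dose screen; inactive means activation below 50%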;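 further: compound incubated with DTT at 0.8 mM final as the reducing agent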
Active calls of the source: *. Unless noted, no stated cut-off is given here; in the data, active means inhibition above about 50%; inactive means the rest.

COc1ccc(C(C(=O)NC2CCCC2)N(C(=O)c2snc(-c3ccc(F)cc3)c2N)c2ccc(OC)cc2)cc1 (stereo not given) was read as Lmaj promast 63.0*, G6PDH CS 13.0, PfGluPho inh -9.1, Diaphorase act 0.9, Diaphorase inh 5.3 and Redox H2O2 prof 2.7.
O=C1CSC(c2cccc(F)c2)N1c1c(F)cccc1F (stereo not given) was read as PfGluPho inh 6.9.
Screening CC1CCN(c2cc(N3CCC(C)CC3)c([N+](=O)[O-])cc2/C=C(\C#N)c2nn(-c3ccccc3)c(N)c2C#N)CC1 returned Lmaj promast -4.2, G6PDH CS 4.5, PfGluPho inh 1.3, Diaphorase act 0.9, Diaphorase inh 13.8 and Redox H2O2 prof -0.5.
For COc1ccc(CN2CCN(S(=O)(=O)c3ccc(C)cc3)CC2)cc1OC the results were PfGluPho inh 4.5.
c1ccc2c(c1)[nH]c1c(N3CCN(C4CCCCC4)CC3)ncnc12 was read as Lmaj promast 78.4*, PfGluPho inh 2.2 and Redox H2O2 prof -2.3.
Screening CC(NCc1ccc2c(c1)OCO2)C(=O)NC1CCCc2ccccc21 (stereo not given) returned Lmaj promast 2.6, G6PDH CS -0.7, PfGluPho inh -13.8, Diaphorase act 0.8, Diaphorase inh 20.6 and Redox H2O2 prof 0.2.
CC1CCCC(N2C(=O)NC(NC(=O)c3ccco3)(C(F)(F)F)C2=O)C1C (stereo not given) was read as Lmaj promast 56.0*, G6PDH CS 16.3, PfGluPho inh 10.1, Diaphorase act 0.9, Diaphorase inh 10.5 and Redox H2O2 prof -0.6.
COc1ccc2c(C)nc(Nc3nc(C)cc(=O)[nH]3)nc2c1 was read as Lmaj promast 100.3* and Redox H2O2 prof 0.0.
CN(Cc1nc(-c2cccs2)no1)CC1COCCO1 (stereo not given) was read as Lmaj promast -7.6, G6PDH CS -6.1, PfGluPho inh -12.4, Diaphorase act 0.8, Diaphorase inh 16.8 and Redox H2O2 prof -1.1.
O=C(NNC(=S)Nc1ccc(Cl)c(Cl)c1)c1ccccn1 was read as Lmaj promast 96.0*, G6PDH CS -9.3, PfGluPho inh -8.2, Diaphorase act 1.1, Diaphorase inh -10.4 and Redox H2O2 prof -2.4.
For C(=C1/CCCC2=C1Nc1ncnn1C2c1ccccc1)/c1ccccc1 (stereo not given) the results were Lmaj promast 100.5*, G6PDH CS 5.9, Diaphorase act 1.1, Diaphorase inh -5.2 and Redox H2O2 prof 1.4.
`COc1ccccc1CNC(=O)C1CCN(S(=O)(=O)c2ccc3c(c2)OCCCO3)CC1` gave Lmaj promast -3.6, G6PDH CS 2.0, PfGluPho inh -8.4, Diaphorase act 0.8, Diaphorase inh 17.9 and Redox H2O2 prof 0.2.
Cc1cccc(NC(=O)c2ccc(COc3cccc4ccccc34)o2)n1 was read as Lmaj promast -4.1, G6PDH CS -1.3, PfGluPho inh 12.5, Diaphorase act 0.7, Diaphorase inh 29.2 and Redox H2O2 prof 0.4.
Screening CCOCCCNC(=O)CSc1nc2nc(C)c(Cc3ccccc3)c(C)n2n1 returned Lmaj promast -3.8, G6PDH CS -2.9, PfGluPho inh 1.8, Diaphorase act 1, Diaphorase inh 1.8 and Redox H2O2 prof 1.1.
Screening FC(F)(F)c1cccc(NC(=S)N(CCCN2CCCC2)Cc2cccn2Cc2ccc(Cl)cc2)c1 returned Lmaj promast 100.5*, G6PDH CS 2.7, PfGluPho inh 2.1, Diaphorase act 1.1, Diaphorase inh -9.8 and Redox H2O2 prof -0.5.
For COCC(C)n1c(SCC(=O)NCCC2=CCCCC2)nc2ccccc2c1=O (stereo not given) the results were Lmaj promast 92.5*, G6PDH CS -1.1, PfGluPho inh -4.2, Diaphorase act 0.9, Diaphorase inh 10.5 and Redox H2O2 prof 0.3.
Cc1ccc(S(=O)(=O)N2CCOC2CNC(=O)C(=O)NCCCN2CCOCC2)cc1 (stereo not given) was read as PfGluPho inh -17.1.
For CC1(C)NC(=O)N(CC(=O)N2CCN(c3ccc([N+](=O)[O-])cc3)CC2)C1=O the results were PfGluPho inh -2.0.

Screening data as filed in PubChem BioAssay.
